Test system: Escherichia coli
Experiment: Ability to inhibit the peptide bond formation by fragment reaction in Escherichia coli was determined
Type: functional
Conditions: read-out: ED50 (the source's name)
Outline: (§1)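 Fragment reaction: ribosomes (1 mg/mL, from E. coli MRE600 or S. cerevisiae Y166) in 150 μL of 33 mM Tris-HCl pH 7.4, 270 mM KCl, 13 mM Mg acetate, with 2 mM puromycin, 1 pmol N-acetyl-[³H]Leu-ACCAC(U) donor (ribonuclease T1 fragment of N-acetyl-[³H]Leu-tRNA), 33% methanol and test drug; no mRNA or small subunit. Values are averages of three experiments.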

Row | Structure (SMILES) | EC50 [µM]
1 | CSC[S@@+]([O-])C[C@@H](CO)NC(=O)/C=C/c1c(C)[nH]c(=O)[nH]c1=O (racemic) | 1000
2 | Cc1nc(O)nc(O)c1/C=C/C(=O)N[C@@H](CO)C[S@+]([O-])CCl | 5000
3 | Cc1nc(O)nc(O)c1/C=C/C(=O)NC(CO)CSC[S+](C)[O-] (stereo not given) | 750

Second part, the compound after the results:

Row | EC50 [µM] | Structure (SMILES)
4 | 60 | CCCCCCCCSC[S+]([O-])CC(CO)NC(=O)/C=C/c1c(C)nc(O)nc1O (stereo not given)
5 | 30 | CSC[S+]([O-])CC(CO)NC(=O)/C=C/c1cnc(O)nc1O (stereo not given)
6 | 550 | CSCSC[C@H](CO)NC(=O)/C=C/c1c(C)nc(O)nc1O
7 | 7.6 | Cc1nc(O)nc(O)c1/C=C/C(=O)N[C@@H](CO)C[S@@+]([O-])CCl

Test system: not listed separately
Experiment: Effect of 2-propanol on inhibition of the fragment reaction in the presence of 200 uM of compound was determined
Conditions: not given

Row | Inhibition [%] | Structure (SMILES)
8 | 6 | CCCCCCCCSC[S+]([O-])CC(CO)NC(=O)/C=C/c1c(C)nc(O)nc1O (stereo not given)

Test system: Saccharomyces cerevisiae
Experiment: Ability to inhibit the peptide bond formation by fragment reaction in Saccharomyces cerevisiae was determined
Type: functional
Conditions: read-out: ED50 (the source's name)
Outline: as §1

Row | Structure (SMILES) | EC50 [µM]
9 | CSC[S@@+]([O-])C[C@@H](CO)NC(=O)/C=C/c1c(C)[nH]c(=O)[nH]c1=O (racemic) | 1000
10 | Cc1nc(O)nc(O)c1/C=C/C(=O)N[C@@H](CO)C[S@+]([O-])CCl | 5000
11 | Cc1nc(O)nc(O)c1/C=C/C(=O)NC(CO)CSC[S+](C)[O-] (stereo not given) | 350

Results, then the compound that gave them:

Row | EC50 [µM] | Structure (SMILES)
12 | 300 | CCCCCCCCSC[S+]([O-])CC(CO)NC(=O)/C=C/c1c(C)nc(O)nc1O (stereo not given)
13 | 50 | CSC[S+]([O-])CC(CO)NC(=O)/C=C/c1cnc(O)nc1O (stereo not given)
14 | 150 | CSCSC[C@H](CO)NC(=O)/C=C/c1c(C)nc(O)nc1O
15 | 17 | Cc1nc(O)nc(O)c1/C=C/C(=O)N[C@@H](CO)C[S@@+]([O-])CCl

Test system: not listed separately
Experiment: Ability to inhibit the bacterial growth of Escherichia coli (MRE600) by 50% was determined.
Type: functional
Parameters: reference not given here
Conditions: not given

Row | Structure (SMILES) | Ratio
16 | CCCCCCCCSC[S+]([O-])CC(CO)NC(=O)/C=C/c1c(C)nc(O)nc1O (stereo not given) | 2.5
17 | CSC[S+]([O-])CC(CO)NC(=O)/C=C\c1cnc(O)nc1O (stereo not given) | 0.47
18 | CSC[S+]([O-])CC(CO)NC(=O)/C=C/c1cnc(O)nc1O (stereo not given) | 0.27
19 | Cc1nc(O)nc(O)c1/C=C/C(=O)N[C@@H](CO)C[S@@+]([O-])CCl | 0.55
20 | CSC[S@@+]([O-])C[C@@H](CO)NC(=O)/C=C/c1c(C)[nH]c(=O)[nH]c1=O (racemic) | 0.01
21 | Cc1nc(O)nc(O)c1/C=C/C(=O)N[C@@H](CO)C[S@+]([O-])CCl | 0.01

Test system: Escherichia coli
Experiment: Ability to inhibit the peptide bond formation by puromycin reaction in Escherichia coli was determined
Type: functional
Conditions: read-out: ED50 (the source's name)

Row | Structure (SMILES) | EC50 [µM]
22 | CSC[S@@+]([O-])C[C@@H](CO)NC(=O)/C=C/c1c(C)[nH]c(=O)[nH]c1=O (racemic) | 100
23 | Cc1nc(O)nc(O)c1/C=C/C(=O)N[C@@H](CO)C[S@+]([O-])CCl | 5000
24 | Cc1nc(O)nc(O)c1/C=C/C(=O)NC(CO)CSC[S+](C)[O-] (stereo not given) | 160

Further lines, results first:

Row | EC50 [µM] | Structure (SMILES)
25 | 0.25 | CCCCCCCCSC[S+]([O-])CC(CO)NC(=O)/C=C/c1c(C)nc(O)nc1O (stereo not given)
26 | 50 | CSC[S+]([O-])CC(CO)NC(=O)/C=C/c1cnc(O)nc1O (stereo not given)
27 | 7 | CSCSC[C@H](CO)NC(=O)/C=C/c1c(C)nc(O)nc1O
28 | 0.65 | Cc1nc(O)nc(O)c1/C=C/C(=O)N[C@@H](CO)C[S@@+]([O-])CCl

Test system: Escherichia coli
Experiment: Ability to inhibit the phenylalanine synthesis in Escherichia coli was determined
Type: functional
Conditions: read-out: ED50 (the source's name)
Outline: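 Poly(U)-directed [³H]Phe polymerization with E. coli MRE600 ribosomes ([…]) and S-100. The reaction was started with 30 μM [³H]Phe and run 30 min at 37 °C. TCA-insoluble counts were taken on glass-fiber filters. Averages of three experiments.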

Row | Structure (SMILES) | EC50 [µM]
29 | CSC[S@@+]([O-])C[C@@H](CO)NC(=O)/C=C/c1c(C)[nH]c(=O)[nH]c1=O (racemic) | 2000
30 | Cc1nc(O)nc(O)c1/C=C/C(=O)N[C@@H](CO)C[S@+]([O-])CCl | 2000
31 | Cc1nc(O)nc(O)c1/C=C/C(=O)NC(CO)CSC[S+](C)[O-] (stereo not given) | 2000

Further lines, results first:

Row | EC50 [µM] | Structure (SMILES)
32 | 1.6 | CCCCCCCCSC[S+]([O-])CC(CO)NC(=O)/C=C/c1c(C)nc(O)nc1O (stereo not given)
33 | 600 | CSC[S+]([O-])CC(CO)NC(=O)/C=C/c1cnc(O)nc1O (stereo not given)
34 | 2000 | CSCSC[C@H](CO)NC(=O)/C=C/c1c(C)nc(O)nc1O
35 | 450 | Cc1nc(O)nc(O)c1/C=C/C(=O)N[C@@H](CO)C[S@@+]([O-])CCl

Test system: not listed separately
Experiment: Ability to inhibit the growth of Escherichia coli (MRE600) by 50% was determined. Activity represent the ratio of ED50 of sparsomycin to the ED50 of the compound
Type: functional
Conditions: not given
Outline: (§2)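 Liquid culture: E. coli MRE600 was grown in LB plus 0.2% glucose to A560 0.1, then 1-mL aliquots were incubated with drug 4 h at 37 °C. Growth was stopped with 0.1% sodium azide and A550 read; drug-free medium counts as 100%. ED50 (μM) is the dose giving 50% growth; the value reported is sparsomycin ED50/analogue ED50.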

Row | Structure (SMILES) | Ratio
36 | CSCSC[C@H](CO)NC(=O)/C=C/c1c(C)nc(O)nc1O | 1.8

Test system: not listed separately
Experiment: Effect of ethanol on inhibition of the fragment reaction in the presence of 200 uM of compound was determined
Conditions: not given

Row | Inhibition [%] | Structure (SMILES)
37 | 30 | CCCCCCCCSC[S+]([O-])CC(CO)NC(=O)/C=C/c1c(C)nc(O)nc1O (stereo not given)

Test system: not listed separately
Experiment: Effect of methanol on inhibition of the fragment reaction in the presence of 200 uM of compound was determined
Conditions: not given

Row | Inhibition [%] | Structure (SMILES)
38 | 42 | CCCCCCCCSC[S+]([O-])CC(CO)NC(=O)/C=C/c1c(C)nc(O)nc1O (stereo not given)

Test system: L1210
Experiment: Ability to inhibit the colony formation of leukemia L1210 cells in agar medium (0.3%) was determined
Type: functional
Conditions: Mus musculus, read-out: ID50 (the source's name)

Row | Structure (SMILES) | IC50 [µM]
39 | CSC[S@@+]([O-])C[C@@H](CO)NC(=O)/C=C/c1c(C)[nH]c(=O)[nH]c1=O (racemic) | 300
40 | Cc1nc(O)nc(O)c1/C=C/C(=O)N[C@@H](CO)C[S@+]([O-])CCl | 30
41 | Cc1nc(O)nc(O)c1/C=C/C(=O)NC(CO)CSC[S+](C)[O-] (stereo not given) | 180

Next, values leading:

Row | IC50 [µM] | Structure (SMILES)
42 | 0.1 | CCCCCCCCSC[S+]([O-])CC(CO)NC(=O)/C=C/c1c(C)nc(O)nc1O (stereo not given)
43 | 12.7 | CSC[S+]([O-])CC(CO)NC(=O)/C=C/c1cnc(O)nc1O (stereo not given)
44 | 12.8 | CSCSC[C@H](CO)NC(=O)/C=C/c1c(C)nc(O)nc1O
45 | 0.29 | Cc1nc(O)nc(O)c1/C=C/C(=O)N[C@@H](CO)C[S@@+]([O-])CCl

Test system: not listed separately
Experiment: Ability to inhibit the bacterial growth of Escherichia coli (MRE600) by 50% was determined Activity represent the ratio of ED50 of sparsomycin to the ED50 of the compound
Type: functional
Conditions: not given
Outline: as §2

Row | Structure (SMILES) | Ratio
46 | Cc1nc(O)nc(O)c1/C=C/C(=O)NC(CO)CSC[S+](C)[O-] (stereo not given) | 0.4

Test system: Saccharomyces cerevisiae
Experiment: Ability to inhibit the phenylalanine synthesis in Saccharomyces cerevisiae was determined
Type: functional
Conditions: read-out: ED50 (the source's name)
Outline: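 Yeast (S. cerevisiae Y166) ribosomes and S-100 in the same poly(U)/[³H]Phe mix as the E. coli assay, with 20 mM creatine phosphate and 50 μg/mL creatine phosphokinase as the energy system. Incubation was 30 min at 30 °C. Cold 10% TCA precipitate was filter-counted. Averages of three experiments.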

Row | Structure (SMILES) | EC50 [µM]
47 | CSC[S@@+]([O-])C[C@@H](CO)NC(=O)/C=C/c1c(C)[nH]c(=O)[nH]c1=O (racemic) | 2000
48 | Cc1nc(O)nc(O)c1/C=C/C(=O)N[C@@H](CO)C[S@+]([O-])CCl | 2500
49 | Cc1nc(O)nc(O)c1/C=C/C(=O)NC(CO)CSC[S+](C)[O-] (stereo not given) | 2000

Results, then the compound that gave them:

Row | EC50 [µM] | Structure (SMILES)
50 | 1.3 | CCCCCCCCSC[S+]([O-])CC(CO)NC(=O)/C=C/c1c(C)nc(O)nc1O (stereo not given)
51 | 1000 | CSC[S+]([O-])CC(CO)NC(=O)/C=C/c1cnc(O)nc1O (stereo not given)
52 | 2000 | CSCSC[C@H](CO)NC(=O)/C=C/c1c(C)nc(O)nc1O
53 | 220 | Cc1nc(O)nc(O)c1/C=C/C(=O)N[C@@H](CO)C[S@@+]([O-])CCl

Test system: Saccharolobus solfataricus
Experiment: Ability to inhibit the phenylalanine synthesis in Sulfolobus solfataricus was determined
Type: functional
Conditions: read-out: ED50 (the source's name)

Row | EC50 [µM] | Structure (SMILES)
54 | 5000 | Cc1nc(O)nc(O)c1/C=C/C(=O)N[C@@H](CO)C[S@@+]([O-])CCl
55 | 5000 | Cc1nc(O)nc(O)c1/C=C/C(=O)N[C@@H](CO)C[S@+]([O-])CCl
